By IC50 is commonly meant the concentration at which inhibition is half-maximal.

This test concerns the target Protein farnesyltransferase (Homo sapiens, UniProt P49354+P49356). Description: Inhibitory activity against recombinant mammalian protein Farnesyltransferase expressed in baculovirus. An outline of the steps: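 Recombinant mammalian FTase, baculovirus-expressed and purified, assayed continuously by fluorescence with dansyl-GCVLS-OH as peptide cosubstrate and the FPP analogue as isoprenoid. IC50 is taken from the decrease in activity with rising analogue concentration. Analogue concentrations were verified by phosphate analysis.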

The structures appear in SMILES notation.

For the compound `CC(C)=CCC/C(C)=C/CC/C(=C/COP(=O)(O)OP(=O)(O)O)C(C)C`, the half-inhibitory concentration (IC50) was found to be 0.035 µM. Take `CC(C)=CCC/C(C)=C/CC/C(=C/COP(=O)(O)OP(=O)(O)O)c1ccc(F)cc1`: the IC50 was 10.1 µM.

For `CCC/C(=C\COP(=O)(O)OP(=O)(O)O)CC/C=C(\C)CCC=C(C)C`, the IC50 is 0.453 µM. As for `C=C(C)/C(=C\COP(=O)(O)OP(=O)(O)O)CC/C=C(\C)CCC=C(C)C`, the IC50 stood at 0.018 µM. Regarding `CC(C)=CCC/C(C)=C/CC/C(=C/COP(=O)(O)OP(=O)(O)O)CC(C)C`, the IC50 was 0.29 µM. Turning to `CCC(C)/C(=C\COP(=O)(O)OP(=O)(O)O)CC/C=C(\C)CCC=C(C)C` (stereo not drawn), the IC50 came out at 0.102 µM. The result for `CC(C)=CCC/C(C)=C/CC/C(=C/COP(=O)(O)OP(=O)(O)O)CC(C)(C)C` reads 6.6 µM; that for `C=CC/C(=C\COP(=O)(O)OP(=O)(O)O)CC/C=C(\C)CCC=C(C)C`, 0.119 µM.

Source of the values: ChEMBL document CHEMBL1133135, “Grignard-mediated synthesis and preliminary biological evaluation of novel 3-substituted farnesyl diphosphate analogues” (Bioorg Med Chem Lett, 2000).
